Reference: ChEMBL document CHEMBL4190364, “Design, synthesis and anti-HIV evaluation of novel diarylpyridine derivatives as potent HIV-1 NNRTIs” (Eur J Med Chem, 2017)

molecular target: Human immunodeficiency virus type 1 reverse transcriptase (Human immunodeficiency virus 1) (UniProt Q72547); assay: Potency index, ratio of IC50 for nevirapine to IC50 for test compound for inhibition of recombinant wild type HIV1 reverse transcriptase p66/p51 incubated for 40 mins using poly(rA) template and oligo(dT)16 primer by picogreen dye based spectrofluorometry; settings: not given

Row | Compound | Ratio IC50
1 | Cc1cc(Br)c(Oc2cnc(N)c(Nc3ccc(C#N)cc3)c2)c(Br)c1 | 45

system: not listed separately; assay: Selectivity index, ratio of CC50 for mock-infected human MT4 cells to EC50 for antiviral activity against HIV1 3B infected in human MT4 cells; assay type: toxicity, cell-based; settings: mock-infected (CC50) and HIV1 3B infected (EC50)
Summary of the method: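 SI is CC₅₀/EC₅₀. Both values come from parallel MTT readings on mock-infected and HIV-1 IIIB-infected (100-300 CCID₅₀) MT-4 cells, in triplicate wells with serial fivefold dilutions, read after 5 days.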

Row | Compound | selectivity ratio
2 | Cc1cn([C@H]2C[C@H](N=[N+]=[N-])[C@@H](CO)O2)c(=O)[nH]c1=O [ZIDOVUDINE] | > 1290
3 | Cc1cc(Cl)cc(C)c1Oc1cnc([N+](=O)[O-])c(Nc2ccc(C#N)cc2)c1 | > 171
4 | N#Cc1ccc(Nc2cc(Oc3c(Cl)cc(Cl)cc3Cl)cnc2[N+](=O)[O-])cc1 | > 924
5 | COc1cccc(OC)c1Oc1cnc(N)c(Nc2ccc(C#N)cc2)c1 | > 10
6 | Cc1cccc(C)c1Nc1cnc([N+](=O)[O-])c(Nc2ccc(C#N)cc2)c1 | 6
7 | Cc1cc(Br)c(Oc2cnc([N+](=O)[O-])c(Nc3ccc(C#N)cc3)c2)c(Br)c1 | 1680
8 | Cc1cc(C#N)cc(C)c1Oc1cnc(N)c(Nc2ccc(C#N)cc2)c1 | 577
9 | N#Cc1ccc(Nc2cc(Oc3c(Br)cc(Br)cc3Br)cnc2[N+](=O)[O-])cc1 | > 277
10 | Cc1cccc(C)c1Oc1cnc(N)c(Nc2ccc(C#N)cc2)c1 | > 628
11 | N#Cc1ccc(Nc2cc(Oc3c(Cl)cc(Cl)cc3Cl)cnc2N)cc1 | 680
12 | Cc1cc(Cl)cc(C)c1Oc1cnc(N)c(Nc2ccc(C#N)cc2)c1 | 95
13 | Cc1cc(Br)c(Oc2cnc(N)c(Nc3ccc(C#N)cc3)c2)c(Br)c1 | > 3800

system: Human immunodeficiency virus 1; assay: Antiviral activity against HIV1 3B infected in human MT4 cells assessed as inhibition of virus-induced cytopathogenicity by measuring virus-induced syncytium formation by MTT assay; assay type: functional, organism-based; settings: Human immunodeficiency virus 1, 3B
Summary of the method: (§1)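 MT-4 cells, exponentially growing, spun 5 min at 220 g and resuspended at 6×10^5 cells/mL. Infected with virus stock at 100-300 CCID₅₀ (HIV-1 IIIB or HIV-2 ROD). Serial fivefold compound dilutions were tested in triplicate wells. Viability was read by MTT after 5 days at 540 and 690 nm, using the median OD of three wells.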

Row | Compound | EC50 [µM]
14 | Cc1cn([C@H]2C[C@H](N=[N+]=[N-])[C@@H](CO)O2)c(=O)[nH]c1=O [ZIDOVUDINE] | 0.006
15 | Cc1cc(Cl)cc(C)c1Oc1cnc([N+](=O)[O-])c(Nc2ccc(C#N)cc2)c1 | 1.41
16 | N#Cc1ccc(Nc2cc(Oc3c(Cl)cc(Cl)cc3Cl)cnc2[N+](=O)[O-])cc1 | 0.31
17 | COc1cccc(OC)c1Oc1cnc(N)c(Nc2ccc(C#N)cc2)c1 | 35.7
18 | Cc1cccc(C)c1Nc1cnc([N+](=O)[O-])c(Nc2ccc(C#N)cc2)c1 | 1.06
19 | Cc1cc(Br)c(Oc2cnc([N+](=O)[O-])c(Nc3ccc(C#N)cc3)c2)c(Br)c1 | 0.05
20 | Cc1cc(C#N)cc(C)c1Oc1cnc(N)c(Nc2ccc(C#N)cc2)c1 | 0.07
21 | N#Cc1ccc(Nc2cc(Oc3c(Br)cc(Br)cc3Br)cnc2[N+](=O)[O-])cc1 | 0.79
22 | Cc1cccc(C)c1Oc1cnc(N)c(Nc2ccc(C#N)cc2)c1 | 0.6
23 | N#Cc1ccc(Nc2cc(Oc3c(Cl)cc(Cl)cc3Cl)cnc2N)cc1 | 0.26
24 | Cc1cc(Cl)cc(C)c1Oc1cnc(N)c(Nc2ccc(C#N)cc2)c1 | 0.37
25 | Cc1cc(Br)c(Oc2cnc(N)c(Nc3ccc(C#N)cc3)c2)c(Br)c1 | 0.07

molecular target: Human immunodeficiency virus type 1 reverse transcriptase (Human immunodeficiency virus 1, UniProt Q72547); assay: Inhibition of recombinant wild type HIV1 reverse transcriptase p66/p51 assessed as reduction in biotin-dUTP incorporation incubated for 40 mins using poly(rA) template and oligo(dT)16 primer by picogreen dye based spectrofluorometry; settings: not given

Row | Compound | IC50 [µM]
26 | COc1cccc(OC)c1Oc1cnc(N)c(Nc2ccc(C#N)cc2)c1 | 146
27 | Cc1cc(Br)c(Oc2cnc([N+](=O)[O-])c(Nc3ccc(C#N)cc3)c2)c(Br)c1 | 0.28
28 | Cc1cc(C#N)cc(C)c1Oc1cnc(N)c(Nc2ccc(C#N)cc2)c1 | 0.17
29 | Cc1cccc(C)c1Oc1cnc(N)c(Nc2ccc(C#N)cc2)c1 | 0.91
30 | N#Cc1ccc(Nc2cc(Oc3c(Cl)cc(Cl)cc3Cl)cnc2N)cc1 | 0.16
31 | Cc1cc(Cl)cc(C)c1Oc1cnc(N)c(Nc2ccc(C#N)cc2)c1 | 0.31
32 | Cc1cc(Br)c(Oc2cnc(N)c(Nc3ccc(C#N)cc3)c2)c(Br)c1 | 0.05

system: Human immunodeficiency virus 1; assay: Antiviral activity against HIV1 RES056 expressing reverse transcriptase K103N/Y181C double mutant infected in human MT4 cells assessed as inhibition of virus-induced cytopathogenicity by measuring virus-induced syncytium formation by MTT assay; assay type: functional, organism-based; settings: Human immunodeficiency virus 1, RES056, MT4
Summary of the method: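 MT-4 cells (exponentially growing, spun 5 min at 220 g, resuspended at 6×10^5 cells/mL) infected with 100-300 CCID₅₀ virus; serial fivefold compound dilutions added at start, triplicate wells, mock-infected set in parallel. Viability read by MTT reduction at 540 and 690 nm after 5 days; median OD of three wells; EC₅₀ = concentration inhibiting virus-induced syncytium formation by 50%.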

Row | Compound | EC50 [µM]
33 | Cc1cc(Cl)cc(C)c1Oc1cnc([N+](=O)[O-])c(Nc2ccc(C#N)cc2)c1 | > 317
34 | N#Cc1ccc(Nc2cc(Oc3c(Cl)cc(Cl)cc3Cl)cnc2[N+](=O)[O-])cc1 | > 287
35 | COc1cccc(OC)c1Oc1cnc(N)c(Nc2ccc(C#N)cc2)c1 | > 345
36 | Cc1cccc(C)c1Nc1cnc([N+](=O)[O-])c(Nc2ccc(C#N)cc2)c1 | > 6.27
37 | Cc1cc(Br)c(Oc2cnc([N+](=O)[O-])c(Nc3ccc(C#N)cc3)c2)c(Br)c1 | > 84.3
38 | Cc1cc(C#N)cc(C)c1Oc1cnc(N)c(Nc2ccc(C#N)cc2)c1 | ≥ 11.5
39 | N#Cc1ccc(Nc2cc(Oc3c(Br)cc(Br)cc3Br)cnc2[N+](=O)[O-])cc1 | > 220
40 | Cc1cccc(C)c1Oc1cnc(N)c(Nc2ccc(C#N)cc2)c1 | > 378
41 | N#Cc1ccc(Nc2cc(Oc3c(Cl)cc(Cl)cc3Cl)cnc2N)cc1 | > 179
42 | Cc1cc(Cl)cc(C)c1Oc1cnc(N)c(Nc2ccc(C#N)cc2)c1 | > 35.1
43 | Cc1cc(Br)c(Oc2cnc(N)c(Nc3ccc(C#N)cc3)c2)c(Br)c1 | > 264

system: Human immunodeficiency virus 2; assay: Antiviral activity against HIV2 ROD infected in human MT4 cells assessed as inhibition of virus-induced cytopathogenicity by measuring virus-induced syncytium formation by MTT assay; assay type: functional, organism-based; settings: Human immunodeficiency virus 2, ISOLATE ROD
Summary of the method: as §1, with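 “three wells. EC₅₀ was taken as 50% inhibition of virus-induced syncytium formation.” for “three wells.”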

Row | Compound | EC50 [µM]
44 | Cc1cc(Cl)cc(C)c1Oc1cnc([N+](=O)[O-])c(Nc2ccc(C#N)cc2)c1 | > 317
45 | N#Cc1ccc(Nc2cc(Oc3c(Cl)cc(Cl)cc3Cl)cnc2[N+](=O)[O-])cc1 | > 287
46 | COc1cccc(OC)c1Oc1cnc(N)c(Nc2ccc(C#N)cc2)c1 | > 345
47 | Cc1cccc(C)c1Nc1cnc([N+](=O)[O-])c(Nc2ccc(C#N)cc2)c1 | > 6.27
48 | Cc1cc(Br)c(Oc2cnc([N+](=O)[O-])c(Nc3ccc(C#N)cc3)c2)c(Br)c1 | > 84.3
49 | Cc1cc(C#N)cc(C)c1Oc1cnc(N)c(Nc2ccc(C#N)cc2)c1 | > 39.5
50 | N#Cc1ccc(Nc2cc(Oc3c(Br)cc(Br)cc3Br)cnc2[N+](=O)[O-])cc1 | > 220
51 | Cc1cccc(C)c1Oc1cnc(N)c(Nc2ccc(C#N)cc2)c1 | > 378
52 | N#Cc1ccc(Nc2cc(Oc3c(Cl)cc(Cl)cc3Cl)cnc2N)cc1 | ≥ 57.7
53 | Cc1cc(Cl)cc(C)c1Oc1cnc(N)c(Nc2ccc(C#N)cc2)c1 | > 35.1
54 | Cc1cc(Br)c(Oc2cnc(N)c(Nc3ccc(C#N)cc3)c2)c(Br)c1 | > 264

system: not listed separately; assay: Cytotoxicity in mock-infected human MT4 cells assessed as reduction in cell viability by MTT assay; assay type: cell-based; settings: not given
Summary of the method: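 Mock-infected MT-4 cells were run in parallel with the infected series: 6×10^5 cells/mL, serial fivefold compound dilutions, triplicate wells. MTT viability was read 5 days later at 540/690 nm from the median OD of three wells. CC₅₀ is the concentration cutting OD540 of mock-infected controls by 50%.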

Row | Compound | CC50 [µM]
55 | Cc1cn([C@H]2C[C@H](N=[N+]=[N-])[C@@H](CO)O2)c(=O)[nH]c1=O [ZIDOVUDINE] | > 7.48
56 | Cc1cc(Cl)cc(C)c1Oc1cnc([N+](=O)[O-])c(Nc2ccc(C#N)cc2)c1 | > 317
57 | N#Cc1ccc(Nc2cc(Oc3c(Cl)cc(Cl)cc3Cl)cnc2[N+](=O)[O-])cc1 | > 287
58 | COc1cccc(OC)c1Oc1cnc(N)c(Nc2ccc(C#N)cc2)c1 | > 345
59 | Cc1cccc(C)c1Nc1cnc([N+](=O)[O-])c(Nc2ccc(C#N)cc2)c1 | 6.27
60 | Cc1cc(Br)c(Oc2cnc([N+](=O)[O-])c(Nc3ccc(C#N)cc3)c2)c(Br)c1 | 84.3
61 | Cc1cc(C#N)cc(C)c1Oc1cnc(N)c(Nc2ccc(C#N)cc2)c1 | 39.5
62 | N#Cc1ccc(Nc2cc(Oc3c(Br)cc(Br)cc3Br)cnc2[N+](=O)[O-])cc1 | > 220
63 | Cc1cccc(C)c1Oc1cnc(N)c(Nc2ccc(C#N)cc2)c1 | > 378
64 | N#Cc1ccc(Nc2cc(Oc3c(Cl)cc(Cl)cc3Cl)cnc2N)cc1 | 179
65 | Cc1cc(Cl)cc(C)c1Oc1cnc(N)c(Nc2ccc(C#N)cc2)c1 | 35.1
66 | Cc1cc(Br)c(Oc2cnc(N)c(Nc3ccc(C#N)cc3)c2)c(Br)c1 | > 264
